Measurements collected from several papers.
Protocols differ between the studies behind these lines.
Cell line: IGROV-1
Read-out: cell growth or viability

Cc1cc(C)n(C(=S)[S][Au][PH](CCCCCC[PH]([Au][S]C(=S)n2nc(C)cc2C)(c2ccccc2)c2ccccc2)(c2ccccc2)c2ccccc2)n1
GI50: 1.19 µM

COc1ccc(-c2ccc(-c3ccc(C(=N)N)nc3)s2)cc1
GI50 (SRB): 1.84 µM

COc1cc2c3cc1Oc1c(OC)c(OC)cc4c1[C@@H](Cc1ccc(O)c(c1)Oc1ccc(cc1)C[C@@H]3N(C)CC2)N(C)CC4
IC50 (72 h): 29.6 µM

COc1ccc(-c2ccc(-c3ccc(C(=N)N)nc3)s2)cc1Cl
GI50 (SRB): 1.78 µM

COc1ccc(C(=O)/C=C/c2ccc3c(c2)OCCO3)cc1S(N)(=O)=O
inhibition (SRB; 10 µM): 36%

S=C([S][Au-][P+](CCCCCC[P+]([Au-][S]C(=S)n1cccn1)(c1ccccc1)c1ccccc1)(c1ccccc1)c1ccccc1)n1cccn1
GI50: 2.26 µM

COc1cccc(Oc2ccccc2NC(=O)CNC(=O)c2cccc3ccccc23)c1
GI50 (SRB; 48 h): 1.05 µM

COc1ccc(C(=O)/C=C/c2cccc3ccccc23)cc1S(N)(=O)=O
GI50 (SRB; 48 h): 2.3 µM
